According to ChEMBL document CHEMBL1154352, “Toll-like receptor 7 selective synthetic oligoribonucleotide agonists: synthesis and structure-activity relationship studies” (J Med Chem, 2009):
The source made the active and inactive calls. No cut-off for these calls is given here.

How the values were obtained:
[1] = Metabolic stability in human serum assessed as full length product remaining after 10 mins by HPLC; assay type: ADME, cell-free; conditions: read-out: Stability
How it was run: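 About 0.5 A260 units compound in 1% human serum in PBS, 37 °C; aliquot taken at 10 min, analysed by anion-exchange HPLC for percent intact full-length product.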

[2] = target: T1, Toll-like receptor 8 (Homo sapiens) (UniProt Q9NR97); assay: Activation of human TLR8 expressed in HEK293XL assessed as fold induction of NF-kappaB activity at 50 ug/ml after 18 hrs by reporter gene assay relative to control
T1 sequence (whole entry): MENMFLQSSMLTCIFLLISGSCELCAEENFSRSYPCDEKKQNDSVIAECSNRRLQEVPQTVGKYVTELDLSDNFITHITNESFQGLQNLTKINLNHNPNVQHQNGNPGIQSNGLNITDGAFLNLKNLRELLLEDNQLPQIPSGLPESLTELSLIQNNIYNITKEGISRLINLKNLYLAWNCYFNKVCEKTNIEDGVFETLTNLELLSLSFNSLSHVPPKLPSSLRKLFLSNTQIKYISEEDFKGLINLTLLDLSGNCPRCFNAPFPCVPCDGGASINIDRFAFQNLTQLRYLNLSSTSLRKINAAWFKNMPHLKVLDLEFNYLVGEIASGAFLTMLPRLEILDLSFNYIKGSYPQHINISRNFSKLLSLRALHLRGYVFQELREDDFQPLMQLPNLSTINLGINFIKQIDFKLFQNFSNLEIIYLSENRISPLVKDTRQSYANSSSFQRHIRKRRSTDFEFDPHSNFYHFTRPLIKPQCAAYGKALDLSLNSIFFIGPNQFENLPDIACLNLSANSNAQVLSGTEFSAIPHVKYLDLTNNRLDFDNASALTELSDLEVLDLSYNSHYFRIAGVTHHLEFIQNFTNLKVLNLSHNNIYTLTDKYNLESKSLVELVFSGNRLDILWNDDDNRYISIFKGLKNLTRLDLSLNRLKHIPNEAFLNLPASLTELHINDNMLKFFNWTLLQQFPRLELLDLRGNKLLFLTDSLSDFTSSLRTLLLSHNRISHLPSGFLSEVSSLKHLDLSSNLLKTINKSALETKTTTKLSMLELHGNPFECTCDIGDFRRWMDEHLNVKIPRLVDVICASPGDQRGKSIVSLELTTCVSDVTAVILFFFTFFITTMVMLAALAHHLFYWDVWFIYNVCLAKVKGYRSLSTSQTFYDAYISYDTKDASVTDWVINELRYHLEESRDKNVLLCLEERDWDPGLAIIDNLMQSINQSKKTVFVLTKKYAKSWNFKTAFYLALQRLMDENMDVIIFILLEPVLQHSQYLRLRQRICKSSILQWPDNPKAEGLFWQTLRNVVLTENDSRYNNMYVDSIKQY
How it was run: (§1)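 HEK293 cells stably expressing human TLR7 or TLR8, transiently transfected with SEAP reporter plasmid; medium replaced, SIMRA compounds added, 18 h incubation. Supernatant SEAP measured by QuantiBlue; expressed as fold increase in NF-κB activity over PBS control. Tabulated data at 50 μg/mL, representative of three independent experiments.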

[3] = target: T2, Toll-like receptor 7 (Homo sapiens) (UniProt Q9NYK1); assay: Activation of human TLR7 expressed in HEK293XL assessed as fold induction of NF-kappaB activity at 50 ug/ml after 18 hrs by reporter gene assay relative to control; how it was run: as §1
T2 sequence (whole entry): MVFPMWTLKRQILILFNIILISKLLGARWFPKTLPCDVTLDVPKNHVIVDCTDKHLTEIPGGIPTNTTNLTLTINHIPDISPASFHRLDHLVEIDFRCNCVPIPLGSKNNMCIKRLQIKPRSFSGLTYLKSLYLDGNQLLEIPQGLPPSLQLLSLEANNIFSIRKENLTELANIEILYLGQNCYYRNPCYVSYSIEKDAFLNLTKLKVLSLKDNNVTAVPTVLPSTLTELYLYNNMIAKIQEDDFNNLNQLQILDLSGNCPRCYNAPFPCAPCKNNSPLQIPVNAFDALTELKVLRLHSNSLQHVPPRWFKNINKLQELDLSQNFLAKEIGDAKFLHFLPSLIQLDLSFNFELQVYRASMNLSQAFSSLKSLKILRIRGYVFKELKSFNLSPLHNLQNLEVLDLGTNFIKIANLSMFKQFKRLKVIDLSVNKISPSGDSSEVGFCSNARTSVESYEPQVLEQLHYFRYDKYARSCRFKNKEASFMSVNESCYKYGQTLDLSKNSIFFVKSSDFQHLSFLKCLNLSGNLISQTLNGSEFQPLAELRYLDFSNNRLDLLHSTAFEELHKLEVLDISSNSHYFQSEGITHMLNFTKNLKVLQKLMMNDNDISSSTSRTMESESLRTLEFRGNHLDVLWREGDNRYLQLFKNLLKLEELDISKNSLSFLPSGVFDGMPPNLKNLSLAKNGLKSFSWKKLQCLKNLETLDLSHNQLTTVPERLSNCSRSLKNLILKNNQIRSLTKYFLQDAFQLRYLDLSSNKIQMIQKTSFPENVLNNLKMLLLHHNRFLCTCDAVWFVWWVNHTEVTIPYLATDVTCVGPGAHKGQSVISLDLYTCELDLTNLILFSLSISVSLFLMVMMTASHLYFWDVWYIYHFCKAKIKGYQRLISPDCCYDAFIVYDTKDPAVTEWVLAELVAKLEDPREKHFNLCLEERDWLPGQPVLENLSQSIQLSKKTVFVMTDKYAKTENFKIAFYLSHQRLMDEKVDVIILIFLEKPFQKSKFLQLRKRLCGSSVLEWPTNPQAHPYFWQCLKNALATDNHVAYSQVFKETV

[4] = system: PBMC; assay: Immunomodulatory activity in human PBMC assessed as induction of TNFalpha at 100 ug/ml after 24 hrs; assay type: functional, cell-based
How it was run: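 Human PBMCs plated at 5 × 10^6 cells/mL; compounds dissolved in PBS added at various concentrations, 37 °C for 24 h. Supernatant cytokines/chemokines quantified with human Luminex multiplex kit.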

[5] = species: Homo sapiens; assay: Ratio of human TLR7 activity to human TLR8 activity
How it was run: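 TLR7/TLR8 ratio computed from fold NF-κB (SEAP reporter) activation in HEK293 cells stably expressing human TLR7 versus TLR8, compounds at 50 μg/mL, 18 h exposure; representative of three independent experiments.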

Row | remaining at 10 min [1] [%] | fold change (FC) [2] | fold change (FC) [3] | Activity [5] | Ratio [5] | Structure (SMILES) | Activity [4] [pg/mL]
1 | 92 | 0.7 | 0.3 | Active | – | Nc1ncnc2c1ncn2[C@@H]1O[C@H](CO)[C@@H](OP(=O)(S)OC[C@H]2O[C@@H](n3cnc4c(N)ncnc43)[C@H](O)[C@@H]2OP(=O)(S)OC[C@H]2O[C@@H](n3cnc4c(N)ncnc43)[C@H](O)[C@@H]2OP(=O)(S)OC[C@H]2O[C@@H](n3cnc4c(N)ncnc43)[C@H](O)[C@@H]2OP(=O)(S)OC[C@H]2O[C@@H](n3cnc4c(N)ncnc43)[C@H](O)[C@@H]2OP(=O)(S)OC[C@H]2O[C@@H](n3cnc4c(N)ncnc43)[C@H](O)[C@@H]2OP(=O)(S)OC[C@H]2O[C@@H](n3cnc4c(N)ncnc43)[C@H](O)[C@@H]2OP(=O)(S)OC[C@H]2O[C@@H](n3cnc4c(N)ncnc43)[C@H](O)[C@@H]2OP(=O)(S)OC[C@H]2O[C@@H](n3cnc4c(N)ncnc43)[C@H](O)[C@@H]2OP(=O)(S)OC[C@H]2O[C@@H](n3cnc4c(N)ncnc43)[C@H](O)[C@@H]2OP(=O)(S)OC[C@H]2O[C@@H](n3cnc4c(N)ncnc43)[C@H](O)[C@@H]2OP(=O)(S)OCC(O)COP(=O)(S)O[C@H]2[C@@H](O)[C@H](n3cnc4c(N)ncnc43)O[C@@H]2COP(=O)(S)O[C@H]2[C@@H](O)[C@H](n3cnc4c(N)ncnc43)O[C@@H]2COP(=O)(S)O[C@H]2[C@@H](O)[C@H](n3cnc4c(N)ncnc43)O[C@@H]2COP(=O)(S)O[C@H]2[C@@H](O)[C@H](n3cnc4c(N)ncnc43)O[C@@H]2COP(=O)(S)O[C@H]2[C@@H](O)[C@H](n3cnc4c(N)ncnc43)O[C@@H]2COP(=O)(S)O[C@H]2[C@@H](O)[C@H](n3cnc4c(N)ncnc43)O[C@@H]2COP(=O)(S)O[C@H]2[C@@H](O)[C@H](n3cnc4c(N)ncnc43)O[C@@H]2COP(=O)(S)O[C@H]2[C@@H](O)[C@H](n3cnc4c(N)ncnc43)O[C@@H]2COP(=O)(S)O[C@H]2[C@@H](O)[C@H](n3cnc4c(N)ncnc43)O[C@@H]2COP(=O)(S)O[C@H]2[C@@H](O)[C@H](n3cnc4c(N)ncnc43)O[C@@H]2COP(=O)(S)O[C@H]2[C@@H](O)[C@H](n3cnc4c(N)ncnc43)O[C@@H]2CO)[C@H]1O (stereo not given in full) | 1.6
2 | 78 | 9.2 | 0.5 | – | 0.1 | Nc1ccn([C@@H]2O[C@H](COP(=O)(S)O[C@H]3[C@@H](O)[C@H](n4cnc5c(=O)[nH]c(N)nc54)O[C@@H]3COP(=O)(S)O[C@H]3[C@@H](O)[C@H](n4ccc(=O)[nH]c4=O)O[C@@H]3COP(=O)(S)OCCCO)[C@@H](OP(=O)(S)OC[C@H]3O[C@@H](n4ccc(=O)[nH]c4=O)[C@H](O)[C@@H]3OP(=O)(S)OC[C@H]3O[C@@H](n4cnc5c(=O)[nH]c(N)nc54)[C@H](O)[C@@H]3OP(=O)(S)OC[C@H]3O[C@@H](n4ccc(N)nc4=O)[C@H](O)[C@@H]3OP(=O)(S)OC[C@H]3O[C@@H](n4ccc(=O)[nH]c4=O)[C@H](O)[C@@H]3OP(=O)(S)OC[C@H]3O[C@@H](n4ccc(=O)[nH]c4=O)[C@H](O)[C@@H]3OP(=O)(S)OC[C@H]3O[C@@H](n4cnc5c(=O)[nH]c(N)nc54)[C@H](O)[C@@H]3OP(=O)(S)OC[C@H]3O[C@@H](n4ccc(=O)[nH]c4=O)[C@H](O)[C@@H]3OP(=O)(S)OC[C@H]3O[C@@H](n4cnc5c(=O)[nH]c(N)nc54)[C@H](O)[C@@H]3OP(=O)(S)OCC(O)COP(=O)(S)O[C@H]3[C@@H](O)[C@H](n4cnc5c(=O)[nH]c(N)nc54)O[C@@H]3COP(=O)(S)O[C@H]3[C@@H](O)[C@H](n4ccc(=O)[nH]c4=O)O[C@@H]3COP(=O)(S)O[C@H]3[C@@H](O)[C@H](n4cnc5c(=O)[nH]c(N)nc54)O[C@@H]3COP(=O)(S)O[C@H]3[C@@H](O)[C@H](n4ccc(=O)[nH]c4=O)O[C@@H]3COP(=O)(S)O[C@H]3[C@@H](O)[C@H](n4ccc(=O)[nH]c4=O)O[C@@H]3COP(=O)(S)O[C@H]3[C@@H](O)[C@H](n4ccc(N)nc4=O)O[C@@H]3COP(=O)(S)O[C@H]3[C@@H](O)[C@H](n4cnc5c(=O)[nH]c(N)nc54)O[C@@H]3COP(=O)(S)O[C@H]3[C@@H](O)[C@H](n4ccc(=O)[nH]c4=O)O[C@@H]3COP(=O)(S)O[C@H]3[C@@H](O)[C@H](n4ccc(N)nc4=O)O[C@@H]3COP(=O)(S)O[C@H]3[C@@H](O)[C@H](n4cnc5c(=O)[nH]c(N)nc54)O[C@@H]3COP(=O)(S)O[C@H]3[C@@H](O)[C@H](n4ccc(=O)[nH]c4=O)O[C@@H]3COP(=O)(S)OCCCO)[C@H]2O)c(=O)n1 (stereo not given in full) | 260
